Data: ChEMBL document CHEMBL1687898, “Structure-activity relationships in glycosylated 2-phenyl-indoles, 2-phenyl-benzo[b]thiophenes and 2-phenyl-benzo[b]furans as DNA binding and potential antitumor agents” (Bioorg Med Chem, 2011)

Legend:
Nucleic Acid [1] = assay: Displacement of ethidium bromide from herring sperm DNA assessed as remaining ethidium bromide at 50 uM by FID assay; format: nucleic-acid assay; conditions: Clupeidae
Method in brief: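 Single-point FID. Read EtBr (5 µM) in BPE buffer (pH 7.0), exc 520 nm, em 540–700 nm, then read again with sheared herring sperm DNA added; the intensity difference is 100%. Compound added from 10 mM DMSO stock to a final 50 µM, equilibrated ~3 min, rescanned until steady. % EtBr remaining is the mean of triplicates.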

MCF7 [2] = assay: Cytotoxicity against human MCF7 cells assessed as cell viability at 25 uM by MTS assay; format: functional; conditions: read-out: Activity
Method in brief: (§1)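 Cells kept in DMEM high glucose with 10% FBS and 2 mM L-glutamine, 37 °C, 5% CO2, and seeded at 1 × 10⁴ cells/well. After 24 h, switched to serum-free DMEM-F12 with albumin, transferrin and insulin, with or without compound. Incubated 3 days at 37 °C in triplicate to quintuplicate wells. MTS added for 2–2.5 h and read at 490 nm. Viability given as % of media-only control. IC50 from Boltzmann nonlinear regression.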

HT-29 [3] = assay: Cytotoxicity against human HT-29 cells assessed as cell viability at 25 uM by MTS assay; format: functional; conditions: read-out: Activity; method in brief: as §1
HepG2 [4] = assay: Cytotoxicity against human HepG2 cells assessed as cell viability at 25 uM by MTS assay; format: functional; conditions: read-out: Activity; method in brief: as §1
HT-29 [5] = assay: Cytotoxicity against human HT-29 cells by MTS assay; format: functional, cell-based; method in brief: as §1
HepG2 [6] = assay: Cytotoxicity against human HepG2 cells by MTS assay; format: functional, cell-based; method in brief: as §1
MCF7 [7] = assay: Cytotoxicity against human MCF7 cells by MTS assay; format: functional, cell-based; method in brief: as §1
Nucleic Acid [8] = assay: Displacement of ethidium bromide from herring sperm DNA assessed as compound concentration required to 50% fluorescence loss of EtBr by FID assay; format: nucleic-acid assay; conditions: Clupeidae
Method in brief: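 Multiple-point FID in the same system: 0.2 µL aliquots of 10 mM DMSO stock added stepwise, fluorescence read after each addition, until 50% loss of EtBr fluorescence. Apparent binding constant K_Ligand = K_EtBr × [EtBr]/[Ligand]50%.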

Nucleic Acid [9] = assay: Displacement of ethidium bromide from herring sperm DNA assessed as remaining ethidium bromide at 100 uM by FID assay; format: nucleic-acid assay; conditions: Clupeidae
MCF7 [10] = assay: Cytotoxicity against human MCF7 cells assessed as cell viability at 100 uM by MTS assay; format: functional; conditions: read-out: Activity
HT-29 [11] = assay: Cytotoxicity against human HT-29 cells assessed as cell viability at 100 uM by MTS assay; format: functional; conditions: read-out: Activity
HepG2 [12] = assay: Cytotoxicity against human HepG2 cells assessed as cell viability at 100 uM by MTS assay; format: functional; conditions: read-out: Activity
Nucleic Acid [13] = assay: Displacement of ethidium bromide from herring sperm DNA assessed as remaining ethidium bromide at 20 uM by FID assay; format: nucleic-acid assay; conditions: Clupeidae

Compound | Activity (Nucleic Acid [1]) [%] | viability at 25 µM (MCF7 [2]) [%] | viability at 25 µM (HT-29 [3]) [%] | viability at 25 µM (HepG2 [4]) [%] | IC50 (HT-29 [5]) [µM] | IC50 (HepG2 [6]) [µM] | IC50 (MCF7 [7]) [µM] | Activity (Nucleic Acid [8]) [µM] | Activity (Nucleic Acid [9]) [%] | viability at 100 µM (MCF7 [10]) [%] | viability at 100 µM (HT-29 [11]) [%] | viability at 100 µM (HepG2 [12]) [%] | Activity (Nucleic Acid [13]) [%]
C[C@@H]1O[C@H](OCC#Cc2c(-c3ccccc3)oc3ccccc23)CC[C@H]1O | 103 | 29 | 7 | 6 | 12.4 | 22.3 |  |  |  |  |  |  | 
C[C@@H]1O[C@H](OCC#Cc2c(-c3ccccc3)sc3ccccc23)CC[C@@H]1N | 26.6 | < 1 | < 1 | < 1 | 4.6 | 4.9 | 7.7 | 45 |  |  |  |  | 
C[C@@H]1O[C@@H](OCC#Cc2c(-c3ccccc3)sc3ccccc23)CC[C@@H]1O |  | 56 | 10 | 10 | 13.4 | 15.6 |  |  |  |  |  |  | 
CC(=O)O[C@@H]1CC[C@@H](OCC#Cc2c(-c3ccccc3)oc3ccccc23)O[C@H]1C |  | 78 | 9 | 15 | 10.7 | 20.9 |  |  |  |  |  |  | 
CC(=O)O[C@@H]1CC[C@H](OCC#Cc2c(-c3ccccc3)sc3ccccc23)O[C@H]1C |  | 27 | < 1 | < 1 | 7.2 | 12.3 |  |  |  |  |  |  | 
C[C@@H]1O[C@H](OCC#Cc2c(-c3ccccc3)sc3ccccc23)CC[C@H]1O | 99.9 | 23 | 2 | 7 | 12.8 | 13.6 |  |  |  |  |  |  | 
C[C@@H]1O[C@@H](OCC#Cc2c(-c3ccccc3)sc3ccccc23)CC[C@H]1O | 103 | 51 | 6 | 25 | 11.1 | 16.4 |  |  |  |  |  |  | 
C[C@@H]1O[C@@H](OCC#Cc2c(-c3ccccc3)oc3ccccc23)CC[C@@H]1N | 68.5 |  |  |  |  |  |  |  | 68.5 |  |  |  | 
C[C@@H]1O[C@@H](OCCCc2c(-c3ccccc3)oc3ccccc23)CC[C@@H]1N |  | < 1 | < 1 | < 1 | 6.9 | 7.7 | 13.8 |  | 43.5 |  |  |  | 
OCCCc1c(-c2ccccc2)sc2ccccc12 |  | 79 | < 1 | 87 | 16.3 |  |  |  |  | < 1 | < 1 | < 1 | 
C[C@@H]1O[C@@H](OCC#Cc2c(-c3ccccc3)oc3ccccc23)CC[C@H]1O | 96.7 | 38 | 3 | < 1 | 13.1 | 15.3 |  |  |  |  |  |  | 
C[C@@H]1O[C@@H](OCC#Cc2c(-c3ccccc3)sc3ccccc23)CC[C@@H]1OC(=O)c1ccccc1 |  | 100 | 81 | 99 |  |  |  |  |  |  |  |  | 
CC(=O)O[C@@H]1CC[C@@H](OCC#Cc2c(-c3ccccc3)sc3ccccc23)O[C@H]1C |  | 40 | < 1 | 8 | 10 | 15.7 |  |  |  |  |  |  | 
C[C@@H]1O[C@@H](OCCCc2c(-c3ccccc3)sc3ccccc23)CC[C@H]1O |  | 68 | 19 | 84 | 15.3 |  |  |  |  |  |  |  | 
Cc1ccc(S(=O)(=O)n2c(-c3ccccc3)c(C#CCO[C@@H]3CC[C@H](N)[C@H](C)O3)c3ccccc32)cc1 | 19.8 | < 1 | < 1 | < 1 | 5.3 | 5 | 5.3 | 55 |  |  |  |  | > 100
C[C@@H]1O[C@@H](OCC#Cc2c(-c3ccccc3)sc3ccccc23)CC[C@@H]1N | 79.9 |  |  |  |  |  |  |  | 79.9 |  |  |  | 
C[C@@H]1O[C@@H](OCC#Cc2c(-c3ccccc3)sc3ccccc23)CC[C@H]1N |  | < 1 | < 1 | < 1 | 5.3 | 4.7 | 6.6 |  |  |  |  |  | 
C[C@@H]1O[C@@H](OCCCc2c(-c3ccccc3)sc3ccccc23)CC[C@@H]1N |  | < 1 | < 1 | < 1 | 8.2 | 7.5 | 11.8 |  | 51.9 |  |  |  | 
C[C@@H]1O[C@@H](OCC#Cc2c(-c3ccccc3)sc3ccccc23)CC[C@@H]1OC=O |  | 59 | 2 | 17 | 12.6 | 19.8 |  |  |  |  |  |  | 
CC(=O)O[C@@H]1CC[C@H](OCCCc2c(-c3ccccc3)sc3ccccc23)O[C@H]1C |  | 47 | 9 | 72 | 10.2 |  |  |  |  |  |  |  | 
C[C@@H]1O[C@H](OCC#Cc2c(-c3ccccc3)oc3ccccc23)CC[C@@H]1N | 26.9 | < 1 | < 1 | < 1 | 5.4 | 6.7 | 8.3 | 55 |  |  |  |  | > 100
C[C@@H]1O[C@@H](OCCCc2c(-c3ccccc3)oc3ccccc23)CC[C@H]1O |  | 65 | 25 | 62 | 16.9 |  |  |  |  |  |  |  | 
Cc1ccc(S(=O)(=O)n2c(-c3ccccc3)c(C#CCO[C@H]3CC[C@H](N)[C@H](C)O3)c3ccccc32)cc1 | 38.6 |  |  |  |  |  |  |  |  |  |  |  | 
C[C@@H]1O[C@@H](OCC#Cc2c(-c3ccccc3)sc3ccccc23)CC[C@H]1OC=O |  | 37 |  | < 1 | 7.7 | 17.4 |  |  |  |  |  |  | 
CC(=O)O[C@@H]1CC[C@H](OCC#Cc2c(-c3ccccc3)oc3ccccc23)O[C@H]1C |  | 24 | 8 | 5 | 11.8 | 19.2 |  |  |  |  |  |  | 
CC(=O)O[C@@H]1CC[C@H](OCCCc2c(-c3ccccc3)oc3ccccc23)O[C@H]1C |  | 53 | 19 | 42 | 17.8 |  |  |  |  |  |  |  | 
OCCCc1c(-c2ccccc2)oc2ccccc12 |  | 94 | 76 | 91 |  |  |  |  |  | 16 | < 1 | < 1 | 
Cc1ccc(S(=O)(=O)n2c(-c3ccccc3)c(C#CCO[C@@H]3CC[C@@H](O)[C@H](C)O3)c3ccccc32)cc1 | 109 | 33 | 24 | 5 |  | 18.6 |  |  |  |  |  |  | 
Cc1ccc(S(=O)(=O)n2c(-c3ccccc3)c(C#CCO[C@H]3CC[C@@H](O)[C@H](C)O3)c3ccccc32)cc1 | 111 | 40 | 54 | 27 |  |  |  |  |  |  |  |  | 
